The source made the active and inactive calls. The rule behind the calls is not given here.

Assay [1] relates to Rattus norvegicus. Briefly: Induction of vaginal cornification in ovariectomized mature rat at 5 to 10 mg/kg, po administered with sesame oil by Allen-Doisy method relative to control. It is filed as functional. The settings on record: dose mg/kg 5-10. A digest of the protocol: (§1)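 Allen-Doisy test in ovariectomized mature rats, 14-59 rats per compound and 4-20 per group. Dose ranges were set from the uterotropic results. A smear counted as positive if it was mainly nucleated or cornified epithelial cells with no leucocytes. Results are given as the dose ranges giving positive smears.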

For assay [2], the system named is Rattus norvegicus. Briefly: Antiestrogenic activity in ethynylestradiol-stimulated immature rat assessed as doubling of uterine weight up to 3 mg/kg, po administered for three days by uterotropic assay. On the set-up: dose 3 mg/kg. It is filed as functional, organism-based. A digest of the protocol:
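Modified Edgren–Calhoun method in immature rats. The test material was given orally for 3 days together with enough ethynylestradiol to double uterine weight, and uterine weight was the end point.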

Assay [3] in a line: Displacement of 17beta-[3H]estradiol from rabbit uterine estrogen receptor after 16 to 18 hrs by liquid scintillation counting. On the set-up: species or system Oryctolagus cuniculus. In short, it runs like this:
(§2)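 Rabbit uterine cytosol, 0.7 μg protein per tube, with 16000 dpm 17β-[3H]estradiol (113 Ci/mmol) in Tris-HCl pH 8.0, 0.001 M EDTA, 0.25 M sucrose. Eight concentrations from 1 × 10^-10 to 1 × 10^-4 M were run in duplicate and incubated 16-18 h at 4 °C. Bound and free were separated with dextran-coated charcoal, bound radioactivity was read by liquid scintillation, and results were compared with standards.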

The species entered for assay [4] is Oryctolagus cuniculus. Briefly: Displacement of 17beta-[3H]estradiol from rabbit uterine estrogen receptor after 16 to 18 hrs by liquid scintillation counting relative to ethynylestradiol. A digest of the protocol: as §2
Assay [5] deals with Rattus norvegicus. Briefly: Estrogenic activity in immature rat administered orally with sesame oil as three doses by uterotropic assay relative to ethynylestradiol. Format: functional. A digest of the protocol: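 Six-point oral assay in immature rats, with three doses of ethynylestradiol standard and three doses of test compound in sesame oil, 9-15 rats per dose group. Dose-response lines were checked for linearity and parallelism. Relative potency and 95% confidence limits were computed, and values are combined from three assays.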

Assay [6] concerns Rattus norvegicus. As to the kind of experiment: Induction of vaginal cornification in ovariectomized mature rat at 10 to 20 mg/kg, po administered with sesame oil by Allen-Doisy method relative to control. Format: functional. Conditions: dose mg/kg 10-20. In short, it runs like this:
as §1

The species named for assay [7] is Oryctolagus cuniculus. As to the kind of experiment: Displacement of 17beta-[3H]estradiol from rabbit uterine estrogen receptor at 1 x 10^-4 M after 16 to 18 hrs by liquid scintillation counting. In short, it runs like this: as §2
The subject of assay [8] is Rattus norvegicus. As to the kind of experiment: Induction of vaginal cornification in ovariectomized mature rat at 0.25 to 0.5 mg/kg, po administered with sesame oil by Allen-Doisy method relative to control. Format: functional. The settings on record: dose mg/kg 0.25-0.5. In short, it runs like this:
as §1

In assay [9] the test system is Rattus norvegicus. As to the kind of experiment: Induction of vaginal cornification in ovariectomized mature rat at 0.025 to 0.1 mg/kg, po administered with sesame oil by Allen-Doisy method relative to control. It is filed as functional. Conditions: dose mg/kg 0.025-0.1. In short, it runs like this: as §1
Assay [10] concerns Rattus norvegicus. As to the kind of experiment: Induction of vaginal cornification in ovariectomized mature rat at 0.005 to 0.010 mg/kg, po administered with sesame oil by Allen-Doisy method relative to control. Format: functional. Conditions: dose mg/kg 0.005-0.010. In short, it runs like this:
as §1

As usually defined, the IC50 is the concentration that inhibits the measured activity by half. Lower therefore signals inhibition by little substance. Turning to `C#C[C@@]1(O)CC[C@H]2[C@@H]3CCc4cc(O)ccc4[C@H]3CC[C@@]21C`, in the assay with Rattus norvegicus [1], the Activity worked out at 0%. The outcome with Rattus norvegicus [2] was inactive. Besides, the IC50 in [3] worked out at 15 nM. Also, the Ratio in the assay listed under Oryctolagus cuniculus [4] is 0.016.
As for `C#C[C@@]1(O)CC[C@H]2[C@@H]3CCc4cc(OC)ccc4[C@H]3CC[C@@]21C`, in the assay on Rattus norvegicus [5], the Ratio was 0.0023. The Activity in the assay with Rattus norvegicus [6] was 0%. Also, in the assay filed under Oryctolagus cuniculus [7], the inhibition result was “inactive”.
As to `C#C[C@@]1(O)CC[C@H]2[C@@H]3CCc4cc(OC5CCCC5)ccc4[C@H]3CC[C@@]21C`, the Ratio in the assay with Rattus norvegicus [5] is given as 0.05. The compound also yielded an Activity in the assay with Rattus norvegicus [8] of 25%. Further, the inhibition entry in the assay filed under Oryctolagus cuniculus [7] was “inactive”.
In the assay on Rattus norvegicus [9], `C#C[C@]1(O)CC[C@H]2[C@@H]3CCc4cc(O)ccc4[C@H]3CC[C@@]21C` [ETHINYL ESTRADIOL] displayed an Activity of 10%. Further, the IC50 in [3] was found to be 0.24 nM.
For `C#C[C@]1(O)CC[C@H]2[C@@H]3CCc4cc(OC)ccc4[C@H]3CC[C@@]21C` [MESTRANOL], the Ratio in the assay with Rattus norvegicus [5] was 0.84; in the assay filed under Oryctolagus cuniculus [4], 0.0012. Moreover, in the assay with Rattus norvegicus [9], the Activity is 11%. The IC50 in [3] was 200 nM.
As for `C#C[C@]1(O)CC[C@H]2[C@@H]3CCc4cc(OC5CCCC5)ccc4[C@H]3CC[C@@]21C` [QUINESTROL], the Ratio with Rattus norvegicus [5] came to 1.66; in the assay listed under Oryctolagus cuniculus [4], 4e-05. Besides, the Activity with Rattus norvegicus [10] amounted to 40%. Besides, in assay [3], the IC50 was determined as 6000 nM.

The values above are taken from ChEMBL document CHEMBL3228027, “Synthesis and estrogenic properties of 17-epi-ethynylestradiol and its ether derivatives epimestranol and epiquinestrol” (J Med Chem, 1979).
